Measurements of several laboratories.
Protocols differ between the studies behind these lines.
CDK2 with cyclin A: Cyclin-dependent kinase 2, with cyclin A (CDK2, Homo sapiens, UniProt P24941)
CDK2 with cyclin E: Cyclin-dependent kinase 2, with cyclin E (CDK2, Homo sapiens, UniProt P24941)
CDK2: Cyclin-dependent kinase 2 (CDK2, Homo sapiens, UniProt P24941)

Structure (SMILES)	target	observed	mode	method	tested at	measurement	result
C#Cc1n[nH]c2c(-c3cn([C@@H](C)c4ccccc4)c(=O)[nH]c3=O)cc(F)cc12	CDK2 with cyclin A	enzyme activity	inhibitor	–	0.1 µM	inhibition	6.3%
O=c1[nH]c2ccccc2n1C1CCN(Cc2ccc(-c3[nH]c4cc5ncnc5cc4nc3-c3ccccc3)cc2)CC1	CDK2 with cyclin E	cell-free assay	–	–	0.5 µM	remaining signal	95.6%
Cn1cncc1[C@@](O)(COc1ccc(C#N)cc1-c1ccc(OC(F)(F)F)cc1)c1ccc(C#N)cc1	CDK2	cell-free assay	–	competition with immobilised ligand	1 µM	remaining binding	89%
Cn1cc(-c2cccc(N3CCc4c(sc5c4CC(C)(C)C5)C3=O)c2CO)cc(Nc2ccncn2)c1=O	CDK2 with cyclin A	enzyme activity	inhibitor	–	1 µM	inhibition	-4%
O=C(Nc1cccnn1)N1CCN([C@@H]2CCOc3cc(C(F)(F)F)ccc32)CC1	CDK2 with cyclin E	cell-free assay	inhibitor	–	20 µM	inhibition	3%
Cc1ncc(C)n2nc(/C=C/c3nc(N4CCCC4)cc(N4CCOCC4)n3)nc12	CDK2 with cyclin A	enzyme activity	inhibitor	–	10 µM	inhibition	-3%
CC(C)(C)c1cc(C=C(C#N)C#N)cc(Br)c1O	CDK2 with cyclin E	enzyme activity	inhibitor	–	0.5 µM	remaining activity	77.6%
Cn1cc(-c2cc(F)cc(N3CCn4c(cc5c4CCCC5)C3=O)c2CO)cc(Nc2ccc(N3CCN(C4COC4)CC3)cn2)c1=O	CDK2 with cyclin A	enzyme activity	inhibitor	–	0.1 µM	inhibition	7%
COc1ncccc1-c1cnn2ccc(N3CCN(C(=O)OC(C)C)CC3)nc12	CDK2	binding	–	competition with immobilised ligand	1 µM	remaining binding	99%
N#CC1(c2ccccn2)CCN(Cc2cc(C(=O)O)c(=O)n3ccccc23)CC1	CDK2	cell-free assay	–	competition with immobilised ligand	1 µM	remaining binding	100%
Nc1ncc(-c2nc(N3CCOCC3)nc(N3CCOCC3)n2)c(C(F)F)n1	CDK2	binding	–	competition with immobilised ligand	10 µM	remaining binding	100%
